Screens from PubChem.
Rows were chosen to be rich in hits. Some 3.4% of all compounds tested hit in one or more screens of this group.
E-selectin induc: induces E-selectin expression in human endothelial cells; P16581; HUVEC E-selectin immunofluorescence imaging; normalized: neutral wells 0, TNF-alpha wells 100; activation, % at 7.58 µM; hit rate 0.37% among 260,000; AID 686992;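 active means mean E-selectin-positive cell signal at least 10% of the positive control, reached in at least 60% of replicates, without over 20% cell loss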
Target sequence (P16581 whole entry, looked up): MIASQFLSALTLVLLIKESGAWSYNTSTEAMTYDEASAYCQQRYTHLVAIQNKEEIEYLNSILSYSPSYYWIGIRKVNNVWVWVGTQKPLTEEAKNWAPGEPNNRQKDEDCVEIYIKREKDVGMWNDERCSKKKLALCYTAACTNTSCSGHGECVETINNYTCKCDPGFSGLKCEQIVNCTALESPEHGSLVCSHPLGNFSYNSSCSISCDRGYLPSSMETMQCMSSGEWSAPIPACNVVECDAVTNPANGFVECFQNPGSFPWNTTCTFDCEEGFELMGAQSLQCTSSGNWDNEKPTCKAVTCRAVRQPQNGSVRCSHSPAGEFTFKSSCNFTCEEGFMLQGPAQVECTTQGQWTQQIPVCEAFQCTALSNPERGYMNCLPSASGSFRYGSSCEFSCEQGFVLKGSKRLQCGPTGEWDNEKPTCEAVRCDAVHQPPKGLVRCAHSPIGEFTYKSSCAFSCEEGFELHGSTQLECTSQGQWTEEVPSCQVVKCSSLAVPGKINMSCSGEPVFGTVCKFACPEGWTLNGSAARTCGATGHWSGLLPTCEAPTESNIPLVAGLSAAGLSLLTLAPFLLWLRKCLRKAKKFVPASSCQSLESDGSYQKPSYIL
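System: HUVEC, human umbilical vein endothelial cells; quantity: 3,000 cells/well; buffer or medium: EGM-2 medium, gelatin-coated wells; dosing: single-point compound dose; detection: immunofluorescence imaging; evaluation: % PE-positive cells; benchmarks: TNF-alpha, DMSO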
S100A4 MyoIIA: inhibitors of human S100A4 binding to myosin IIA peptide | AID 652163 | hit rate 0.14% among 360,000 | S100A4/TAMRA-MyoIIA peptide fluorescence polarization | inhibition, % at 10.7 µM | P26447;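 active means mean inhibition of at least 70% across replicates, with every replicate also reaching that level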
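Test system: S100A4 monomer protein; Medium: HEPES pH 7.2 with CaCl2, KCl, NaCl, DTT, Triton; Probe or stimulus: TAMRA-labelled myosin IIA heavy-chain peptide probe, 5 nM; Doses: one dose per compound; Times: polarization read 5 min after assay mix addition, stable 5–60 min; Benchmarks: neutral control DMSO, positive control TFP.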
rRNA inh HTS: inhibits bacterial ribosomal RNA function over humanized ribosomes; E. coli WT GFP vs humanized-ribosome RFP mutants, fluorescence, 24 h; active compounds read low; DMSO median 0, no signal -100; hit rate 1.6% among 350,000; GFP signal change (wild-type ribosome), % (concentration not given with the values); AID 720706;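 active means significant combined selectivity score with lowered wild-type GFP, culture density cut under 30%, mutant RFP and density less affected; inactive means any of these conditions unmet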
SIRT5 block: blocks human SIRT5 desuccinylation of peptide. inhibition, % at 15 µM. Purified SirT5, succinyl-peptide AMC, trypsin-coupled fluorescence. Q9NXA8. hit rate 1.1% among 330,000; in the data active means inhibition above about 15%
AF4-AF9 inh: MLL-AF4/AF9 protein interaction inhibition | P42568 | AlphaScreen, biotin-AF4 peptide binding to FLAG-AF9 | inhibition, % at 10 µM | hit rate 0.47% among 350,000 | AID 651704;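 active means every replicate reaching a set inhibition limit, whatever the replicate mean, cut at about 25% in these data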;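 further: 0% = plate neutral control median and 100% = total signal loss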
ERAP1 inh: inhibitors of human ERAP1 aminopeptidase | AID 652197 | recombinant ERAP1, Leu-AMC fluorescence, 60 min | Q9NZ08 | hit rate 0.15% among 340,000 | inhibition, % at 10.7 µM;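 active means mean replicate inhibition of at least 30%, or all replicates individually reaching that 30% level; inactive means mean below 30% and not every replicate reaching it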;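 further: 0% = neutral control wells and 100% = L-leucinethiol positive control wells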
An asterisk follows results filed as active; ? = inconclusive; nt = not tested or not shown; ! = not active in a repeat.

SMILES | E-selectin induc | S100A4 MyoIIA | rRNA inh HTS | SIRT5 block | AF4-AF9 inh | ERAP1 inh
COc1ccc(NC(=O)Nc2ccc3c(c2)C(=O)N([C@@H](C)CO)C[C@H](C)[C@@H](CN(C)C)OCCCC[C@@H](C)O3)cc1 | 0 | 1 | 0 | 6 | -6 | 2
Cc1ccc(S(=O)(=O)NCC[C@@H]2CC[C@H](NC(=O)NC(C)C)[C@H](CO)O2)cc1 | 0 | 6 | 6 | 6 | -21 | -2
COc1ccc(-c2csc(=NCCO)n2-c2ccccc2)cc1 | 0 | -4 | -16 | -2 | 33* | 2
COC(=O)c1nn(-c2ccccc2)c(Sc2ccc(Br)cc2)c1/C=N/O | nt | 3 | -20* | 0 | nt | 3
CC(NC(=O)CN1CCN(c2cccc(Cl)c2)CC1)c1ccccc1 (centres undefined) | nt | 3 | -28* | -9 | -15 | -3
O=C(Nc1ccc(F)cc1)N1CC(=O)N2[C@H](C1)[C@H](c1ccc(C#Cc3ccccc3)cc1)[C@@H]2CO | 0 | nt | -2 | nt | nt | nt
CCNC(=S)N(CCc1c(C)[nH]c2ccc(F)cc12)Cc1cccnc1 | nt | -3 | -27* | -2 | 11 | -2
NC(=O)N/N=C/c1cn(-c2ccccc2)nc1-c1ccccc1 | 0 | -7 | -18* | -2 | 5 | 4
CN(C)c1ccc2c(c1)[C@@H]1C[C@H](CC(=O)NCc3ccc(Oc4ccccc4)cc3)O[C@@H](CO)[C@@H]1O2 | nt | -10 | -7 | 8 | ? | 1
CN(C)C(=O)c1ccc(-c2ccc([C@H]3[C@H](CO)N4C(=O)CN(C(=O)C5CC5)C[C@@H]34)cc2)cc1 | 0 | 6 | 6 | 2 | -1 | -3
O=C1c2ccccc2CCc2ccccc21 | nt | 3 | -5 | -1 | -1 | 2
O=C(c1ccc(F)cc1)N1CCCCN2[C@@H](CO)[C@H](c3ccc(-c4ccc(F)cc4)cc3)[C@@H]2C1 | nt | 8 | nt | 1 | 3 | -1
C[C@H](CO)N1C[C@H](C)[C@H](CN(C)C(=O)Cc2ccccc2)OCCCC[C@H](C)Oc2ccc(NC(=O)Nc3cccc4ccccc34)cc2C1=O | 1 | -7 | 1 | -2 | -2 | 1
CC(C)CC#Cc1ccc2c(c1)O[C@@H](CN(C)Cc1ccccc1F)[C@@H](C)CN([C@@H](C)CO)S2(=O)=O | nt | 30 | 0 | 16* | 0 | -1
Cc1cc(C)cc(NC(=O)CSc2ccc(-c3cccs3)nn2)c1 | 0 | 11 | -9 | 22* | -5 | -9
CCNC(=O)C[C@H]1CC[C@H](NC(=O)C2CC2)[C@@H](CO)O1 | -1 | -4 | 5 | 1 | 1 | -2
C[C@H](O)C#Cc1ccc2c(c1)O[C@@H](CN(C)Cc1ccc(-c3ccccc3)cc1)[C@H](C)CN([C@@H](C)CO)S2(=O)=O | 0 | 3 | -1 | 17*! | 0 | -1
COc1cccc(NC(=O)N[C@@H]2CC[C@@H](CC(=O)Nc3ccccc3)O[C@H]2CO)c1 | 0 | 0 | -5 | 1 | 1 | 0
C[C@H](CO)N1C[C@H](C)[C@@H](CN(C)S(=O)(=O)c2ccc(Cl)cc2)Oc2ccc(NC(=O)CCC(F)(F)F)cc2C1=O | 0 | -4 | -2 | 5 | -1 | 2
COCC#Cc1cnc2c(c1)C(=O)N([C@H](C)CO)C[C@@H](C)[C@@H](CN(C)Cc1ccc3c(c1)OCO3)O2 | 1 | 2 | 4 | -2 | -2 | -2
CC(C)(C)NC(=O)CSc1nc2cccnc2n1C1CCCCC1 | nt | -12 | -6 | 20* | -4 | 1
N#C[C@@H]1[C@H](c2ccccc2C2=CCCC2)[C@H](CO)N1C(=O)C1CCCC1 | 0 | 3 | 0 | 0 | 0 | nt
O=C(Nc1ccc(S(=O)(=O)N2CCOCC2)cc1)c1ccc([N+](=O)[O-])o1 | nt | 4 | -24* | -1 | 0 | 0
COc1ccc2c(c1)c(C(=O)O)c(C)n2CCc1ccc(OC)c(OC)c1 | nt | -3 | -16 | 2 | 5 | 0
COc1ccc2c3c(n(C)c2c1)[C@H](CO)N(C(=O)c1ccc(F)cc1)CC31CN(CC2CC2)C1 | 0 | 1 | 0 | 3 | 1 | -5
SMILES | E-selectin induc | S100A4 MyoIIA | rRNA inh HTS | SIRT5 block | AF4-AF9 inh | ERAP1 inh
O=C(NCCNC(=O)c1ccccc1F)c1ccccn1 | 0 | -11 | 1 | 16* | 0 | -3
C[C@@H]1CN([C@@H](C)CO)C(=O)c2cc(NC(=O)CCC(F)(F)F)ccc2O[C@@H]1CN(C)S(=O)(=O)c1ccc(F)cc1 | 0 | 3 | -2 | 14 | -2 | 1
CN(C)c1ccc(C=c2c3ccccc3n3c2c2c([n+]3C)CCCC2)cc1 | 68* | -6 | -76 | -2 | 37* | 10
O=C(c1cccnc1)N1CCCCN2[C@@H](CO)[C@H](c3ccc(C#Cc4ccccn4)cc3)[C@@H]2C1 | 0 | -2 | 8 | 3 | -6 | 1
C[C@@H]1CN([C@H](C)CO)C(=O)c2cc(NC(=O)NC3CCCCC3)ccc2O[C@@H](C)CCCCO[C@H]1CN(C)S(=O)(=O)c1ccc(Cl)cc1 | 1 | -15 | -4 | 15* | -3 | 2
Cc1noc(C)c1S(=O)(=O)N(C)C[C@@H]1OCCCC[C@@H](C)Oc2ccc(NC(=O)Nc3cccc4ccccc34)cc2C(=O)N([C@H](C)CO)C[C@@H]1C | 2 | 3 | 0 | 20* | -1 | 0
CC(=O)Nc1ccc(S(=O)(=O)N2CCN(C(=O)C(=O)c3cccc(C(F)(F)F)c3)CC2)cc1 | 0 | 1 | -13* | nt | 2 | 5
CN1CCN(C2CN(Cc3ccccc3)S(=O)(=O)C2)CC1 (centres undefined) | 1 | 2 | 12 | 0 | 0 | 0
COCC(=O)N1[C@H](C#N)[C@H](c2ccccc2-c2cccc(F)c2)[C@H]1CO | 0 | 5 | 2 | 24* | -2 | 4
COc1cccc(-c2ccc([C@@H]3[C@H]4CN(C(=O)NC(C)C)CC(=O)N4[C@H]3CO)cc2)c1 | 1 | -12 | -1 | -4 | -1 | 2
CCC1NC(=O)c2ccccc2N1c1cccc(Cl)c1 (centres undefined) | 0 | -1 | -45* | -4 | 3 | 0
COc1ccc2nc(C(F)(F)Cl)c(C#N)c(N)c2c1 | nt | -3 | -40* | 1 | 3 | -6
CC(C)NC(=O)N(C)C[C@@H]1Oc2ccc(NC(=O)Cc3cn(C)c4ccccc34)cc2C(=O)N([C@@H](C)CO)C[C@@H]1C | 5 | -33 | 5 | -1 | -9 | 1
Cn1ccc(=O)c2cc([N+](=O)[O-])ccc21 | 1 | 3 | -26* | 4 | 3 | 3
CCN(C(=O)c1cnc(NC(C)C)cc1C(F)(F)F)c1ccc(Cl)cc1Cl | 1 | 2 | -23* | -6 | -5 | 7
CCOC(=O)[C@]12CCC=C1N(CCC1=CCCCC1)C(=O)[C@H](CC(=O)NCCc1ccccc1OC)C2 | 180* | -15 | 11 | 0 | 4 | nt
